≈ marks a conversion by molar mass, not a printed value.
Key:
Format in all cases: functional
Rattus norvegicus [1] = assay: Antiinflammatory activity in albino Wistar rat assessed as inhibition of carrageenan-induced paw oedema at 50 mg/kg, po administered 1 hr prior to carrageenan challenge measured at 1 hr post carrageenan challenge by plethysmometeric analysis relative to control
Method in brief: (§1)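 Albino Wistar rats of either sex (130–150 g), 6 per group, fasted 12 h with water ad libitum. Test compounds were given orally at 50 mg/kg as DMSO solution; controls received 1 ml 20% v/v DMSO. One hour later, 0.1 ml 1% w/v carrageenan in 0.9% saline was injected into the left hind paw plantar region. Plethysmometer volume was read at 0 and 1–4 h. % inhibition = [1 − (Vt/Vc)] × 100.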

Staphylococcus aureus [2] = assay: Antibacterial activity against Staphylococcus aureus NCTC 7447 assessed as growth inhibition after 24 hrs by Kirby-Bauer disc diffusion method
Method in brief: (§2)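 Modified Kirby-Bauer disc diffusion on Mueller-Hinton agar spread with broth culture at about 10^8 cells/ml. Blank 8.0 mm paper discs were impregnated with test solution. Ampicillin discs at the same concentration and solvent served as positive control, and solvent discs as negative control. Plates were incubated at 35–37 °C, and inhibition-zone diameter (mm) was read at 24 h by caliper. % activity index = zone relative to ampicillin.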

Bacillus cereus [3] = assay: Antibacterial activity against Bacillus cereus NCTC 14579 assessed as growth inhibition after 24 hrs by Kirby-Bauer disc diffusion method relative to ampicillin; method in brief: as §2
Rattus norvegicus [4] = assay: Antiinflammatory activity in albino Wistar rat assessed as inhibition of carrageenan-induced paw oedema at 50 mg/kg, po administered 1 hr prior to carrageenan challenge measured at 3 hrs by plethysmometeric analysis relative to control; method in brief: as §1
Serratia marcescens [5] = assay: Antibacterial activity against Serratia marcescens IMRU 70 assessed as growth inhibition after 24 hrs by Kirby-Bauer disc diffusion method; method in brief: as §2
Serratia marcescens [6] = assay: Antibacterial activity against Serratia marcescens IMRU 70 assessed as growth inhibition after 24 hrs by Kirby-Bauer disc diffusion method relative to ampicillin; parameters: concentration or dose not given beside the values; method in brief: as §2
Proteus mirabilis [7] = assay: Antibacterial activity against Proteus mirabilis NCTC 289 assessed as growth inhibition after 24 hrs by Kirby-Bauer disc diffusion method; method in brief: as §2
Rattus norvegicus [8] = assay: Antiinflammatory activity in albino Wistar rat assessed as inhibition of carrageenan-induced paw oedema at 50 mg/kg, po administered 1 hr prior to carrageenan challenge measured at 4 hrs by plethysmometeric analysis relative to control; method in brief: as §1
Bacillus cereus [9] = assay: Antibacterial activity against Bacillus cereus NCTC 14579 assessed as growth inhibition after 24 hrs by Kirby-Bauer disc diffusion method; method in brief: as §2
Proteus mirabilis [10] = assay: Antibacterial activity against Proteus mirabilis NCTC 289 assessed as growth inhibition after 24 hrs by Kirby-Bauer disc diffusion method relative to ampicillin; parameters: concentration or dose not given beside the values; method in brief: as §2
Staphylococcus aureus [11] = assay: Antibacterial activity against Staphylococcus aureus NCTC 7447 assessed as growth inhibition after 24 hrs by Kirby-Bauer disc diffusion method relative to ampicillin; parameters: concentration or dose not given beside the values; method in brief: as §2
Rattus norvegicus [12] = assay: Antiinflammatory activity in albino Wistar rat assessed as inhibition of carrageenan-induced paw oedema at 50 mg/kg, po administered 1 hr prior to carrageenan challenge measured at 2 hrs by plethysmometeric analysis relative to control; method in brief: as §1
Staphylococcus aureus [13] = assay: Antibacterial activity against Staphylococcus aureus NCTC 7447 assessed as growth inhibition by disc diffusion method

| MIC (Staphylococcus aureus [13]) [µg/mL] | Compound | inhibition in vivo at 50 mg/kg (Rattus norvegicus [1]) [%] | diameter of the inhibition zone (DIZ) (Staphylococcus aureus [2]) [mm] | Activity_index (Bacillus cereus [3]) [%] | inhibition in vivo at 50 mg/kg (Rattus norvegicus [4]) [%] | diameter of the inhibition zone (DIZ) (Serratia marcescens [5]) [mm] | Activity_index (Serratia marcescens [6]) [%] | diameter of the inhibition zone (DIZ) (Proteus mirabilis [7]) [mm] | inhibition in vivo at 50 mg/kg (Rattus norvegicus [8]) [%] | diameter of the inhibition zone (DIZ) (Bacillus cereus [9]) [mm] | Activity_index (Proteus mirabilis [10]) [%] | Activity_index (Staphylococcus aureus [11]) [%] | inhibition in vivo at 50 mg/kg (Rattus norvegicus [12]) [%] |
| --- | --- | --- | --- | --- | --- | --- | --- | --- | --- | --- | --- | --- | --- |
|  | Nc1nc(-c2ccc(N3CCOCC3)cc2)cs1 | -17 | 5 | 17.39 | 75.3 | 3 | 15.72 | 2 | 86.8 | 4 | 9.52 | 20.83 | 31.7 |
|  | C/C(=N\NC1=NC(=O)C(C)S1)c1ccc(N2CCOCC2)cc1 (centres undefined) |  | 5 | 21.74 |  | 2 | 10.52 | 2 |  | 5 | 9.52 | 20.83 |  |
|  | C/C(=N\NC1=NCC(=O)S1)c1ccc(N2CCOCC2)cc1 | 29.5 | 5 | 16.67 | 63.4 | 3 | 15.72 | 2 | 78.2 | 4 | 9.52 | 20.83 | 28.6 |
|  | C/C(=N\Nc1nc(C)cs1)c1ccc(N2CCOCC2)cc1 |  | 5 | 13.04 |  | 2 | 15.72 | 2 |  | 3 | 9.52 | 20.83 |  |
|  | C/C(=N\Nc1nc(-c2ccccc2)cs1)c1ccc(N2CCOCC2)cc1 | -1.6 | 4 | 17.39 | 62.2 | 2 | 15.72 | 3 | 79.1 | 4 | 14.28 | 16.67 | 35 |
|  | C/C(=N\NC1=NC(=N)CS1)c1ccc(N2CCOCC2)cc1 |  | 5 | 17.39 |  | 3 | 15.72 | 2 |  | 4 | 9.52 | 20.83 |  |
| 40 (≈ 140 µM) | C/C(=N\NC(=O)CC#N)c1ccc(N2CCOCC2)cc1 |  | 18 | 17.39 |  | 2 | 15.72 | 3 |  | 4 | 14.28 | 75 |  |
|  | C/C(=N/NC(=O)/C(C#N)=C1/SC=C(c2ccccc2)N1c1ccccc1)c1ccc(N2CCOCC2)cc1 |  | 5 | 17.39 |  | 3 | 15.72 | 2 |  | 4 | 9.52 | 20.83 |  |
|  | CC1=C(O)N(c2ccccc2)/C(=C(/C#N)C(=O)N/N=C(/C)c2ccc(N3CCOCC3)cc2)S1 |  | 5 | 13.04 |  | 3 | 15.72 | 3 |  | 3 | 14.28 | 20.83 |  |
|  | C/C(=N/NC(=O)c1sc(=S)n(-c2ccccc2)c1N)c1ccc(N2CCOCC2)cc1 |  | 4 | 13.04 |  | 2 | 15.72 | 2 |  | 3 | 9.52 | 16.67 |  |
|  | C/C(=N/NC(=O)c1sc(=S)n(-c2ccc3ccccc3c2)c1N)c1ccc(N2CCOCC2)cc1 |  | 5 | 13.04 |  | 2 | 15.72 | 2 |  | 3 | 9.52 | 20.83 |  |
|  | Cc1ccc(/C=N/c2nc(-c3ccc(N4CCOCC4)cc3)cs2)cc1 |  | 4 | 17.39 |  | 3 | 15.72 | 2 |  | 4 | 9.52 | 16.67 |  |
|  | CC(=O)N(C(C)=O)c1nc(-c2ccc(N3CCOCC3)cc2)cs1 |  | 5 | 17.39 |  | 2 | 15.72 | 3 |  | 4 | 14.28 | 20.83 |  |
|  | C/C(=N/c1nc(-c2ccccc2)cs1)c1ccc(N2CCOCC2)cc1 | 27.2 | 5 | 17.39 | 59.8 | 2 | 15.72 | 3 | 81.6 | 4 | 14.28 | 20.83 | 22.9 |
|  | C/C(=N\N=C1/N=C2OC(=O)C=C2S1)c1ccc(N2CCOCC2)cc1 | 23.3 | 5 | 17.39 | 75.7 | 3 | 15.72 | 2 | 85 | 4 | 9.52 | 20.83 | 50.6 |
|  | C/C(=N\NC1=NC(=O)CS1)c1ccc(N2CCOCC2)cc1 | -58.6 | 4 | 17.39 | 29 | 3 | 15.72 | 3 | 35.7 | 4 | 14.28 | 16.67 | -8 |
|  | C/C(=N\N=C(\N)S)c1ccc(N2CCOCC2)cc1 | -35 | 4 | 17.39 | 55.7 | 3 | 15.72 | 2 | 83.6 | 4 | 9.52 | 16.67 | 23 |
|  | CC1(C)S[C@@H]2[C@H](NC(=O)[C@H](N)c3ccccc3)C(=O)N2[C@H]1C(=O)O [AMPICILLIN] |  | 24 |  |  | 21 |  | 21 |  | 23 |  |  |  |

Source: ChEMBL document CHEMBL2401617, “Synthesis and biological evaluation of some novel thiazole compounds as potential anti-inflammatory agents” (2013)
